According to PubChem BioAssay AID652236 (Johns Hopkins Ion Channel Center, 2013):
Among all 2,300 compounds or so, fewer than 10 were called active.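 How the source made its calls: active means duplicate-mean ratio percent above the mean of iodide-only control wells, which defines zero, plus 5 of their SD; inactive means the rest.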 Only a sample is shown.

molecular target: Chloride channel protein 1 (Rattus norvegicus) (UniProt P35524); assay: ClC-1 chloride channel inhibition, selectivity assay for TMEM16A inhibitor project, cell-based, voltage-dependent ClC-1 (AID 652236); conditions: CHO ClC-1-YFP, iodide influx fluorescence quench; at 10 µM; iodide control reads 0, buffer control 100;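 further: higher percent means stronger block of ClC-1 iodide influx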
Sequence (P35524 whole entry, looked up): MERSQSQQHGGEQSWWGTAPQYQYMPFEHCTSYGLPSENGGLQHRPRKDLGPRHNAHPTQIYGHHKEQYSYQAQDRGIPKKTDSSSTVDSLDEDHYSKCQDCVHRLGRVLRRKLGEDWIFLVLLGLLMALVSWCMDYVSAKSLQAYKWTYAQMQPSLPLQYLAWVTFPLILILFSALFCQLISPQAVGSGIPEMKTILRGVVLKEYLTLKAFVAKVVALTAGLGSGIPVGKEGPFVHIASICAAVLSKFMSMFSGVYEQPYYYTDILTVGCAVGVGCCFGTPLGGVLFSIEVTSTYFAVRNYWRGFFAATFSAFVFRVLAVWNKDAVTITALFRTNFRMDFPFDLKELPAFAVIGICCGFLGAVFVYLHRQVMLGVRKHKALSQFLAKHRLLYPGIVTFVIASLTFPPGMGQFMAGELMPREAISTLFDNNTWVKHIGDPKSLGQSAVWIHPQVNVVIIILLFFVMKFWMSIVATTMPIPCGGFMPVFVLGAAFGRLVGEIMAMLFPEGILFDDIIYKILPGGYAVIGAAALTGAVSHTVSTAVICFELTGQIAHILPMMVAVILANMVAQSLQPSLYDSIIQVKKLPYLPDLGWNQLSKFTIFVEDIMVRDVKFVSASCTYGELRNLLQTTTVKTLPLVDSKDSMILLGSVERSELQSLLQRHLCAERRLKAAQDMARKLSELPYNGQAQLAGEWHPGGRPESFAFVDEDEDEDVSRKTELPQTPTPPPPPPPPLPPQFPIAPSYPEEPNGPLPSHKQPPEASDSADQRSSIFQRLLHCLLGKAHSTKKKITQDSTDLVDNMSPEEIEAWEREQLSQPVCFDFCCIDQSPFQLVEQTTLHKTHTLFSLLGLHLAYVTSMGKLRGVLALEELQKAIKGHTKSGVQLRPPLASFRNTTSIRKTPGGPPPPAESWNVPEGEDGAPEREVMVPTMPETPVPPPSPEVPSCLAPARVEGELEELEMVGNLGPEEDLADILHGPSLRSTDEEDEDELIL
In short: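 System: ClC-1 CHO cells with mutant YFP H148Q/I152L; Probe or stimulus: iodide trigger solution, 138 mM as 4x stock; Times: compound 20 min, RT; Signal: YFP fluorescence quench kinetics; Measure: percent ratio versus buffer and iodide controls; Control set: buffer, iodide.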

Ratio percent, inactive:
S=C(NCC1CCCO1)N1CCN(c2ccc(Cl)c(Cl)c2)CC1 (configuration not stated) -16.5%
COc1ccc(Cl)cc1NC(=O)CCS(=O)(=O)c1cc2c(cc1C)NC(=O)CO2 -11%
CCc1cc2c(N3CCN(c4nnc(CC)s4)CC3)ncnc2s1 -5%
Cc1cccc(-n2c(SCC(N)=O)nc3c(c2=O)C2(CCCCC2)Cc2ccccc2-3)c1 -9.5%
Cc1ccc(-c2csc(-c3c[nH]c4ccccc34)n2)cc1 -9.5%
CCCCCc1ccc(-c2ccc(C(=O)O)cc2)nc1 -6%
Cn1c(=O)n(C)c2cc(S(=O)(=O)N3CCCc4ccccc43)ccc21 -7.5%
O=C(Nc1ccccc1)c1ccccc1NC(=O)C(F)(F)F -15%
Cc1ccc(NC(=O)C(C)c2cccc(C(=O)c3ccccc3)c2)cc1 (configuration not stated) -13.5%
CSc1cccc(NC(=S)N(C(C)C)C(C)c2ccccn2)c1 (configuration not stated) -3%
CC(C)(C)C(=O)/C(C#N)=C/c1ccc(O)cc1 -8%
C=C(C)Cn1c(C)cc(C)c(S(=O)(=O)c2ccccc2C)c1=O -6%
CCCOc1ccc(Cc2c(Cl)nc(SC)nc2NC)cc1 -27.5%
CC(NC(=O)c1ccco1)C(=O)Nc1nc(-c2ccccn2)cs1 (configuration not stated) -2.5%
Cc1ccc2c(c1)N(CC(=O)N1CCCc3ccccc31)C(=O)C(C)O2 (configuration not stated) -3%
Cn1c(CCN2CCCCCC2)nc2cc(NC(=O)Nc3ccccc3)ccc21 -1.5%
Cc1cc(C)cc(NS(=O)(=O)c2ccc(Oc3ncc(C(F)(F)F)cc3Cl)cc2)c1 -9.5%
CN(c1cccc(NC(=O)c2ccc(CN3CCc4ccccc4C3)cc2)c1)S(C)(=O)=O -8%
COc1ccc(S(=O)(=O)NCCCCOc2ccc(Cl)cc2)cc1 -32.5%
COc1ccc(NC(=O)C2=CC(c3ccc(OC)c(OC)c3)=NS(=O)(=O)N2C)cc1 -3.5%
Cc1ccccc1-n1nnnc1SCCCC(=O)c1ccc(F)cc1 -11%
COc1ccc(-c2nc(CCNC(=O)c3ccc(Br)o3)cs2)cc1 -12%
O=C(CN1CCN(C(=S)NC2CCCC2)CC1)Nc1ccc(Oc2ccccc2)cc1 -15.5%
CCOC(=O)C1CCN(c2ncnc3c2oc2ccc(Br)cc23)CC1 -36.5%
Cc1cc(C=O)c(C)n1-c1ccc(NC2CCCCC2)c([N+](=O)[O-])c1 -10.5%
O=C(O)c1ccc(NC(=O)C2CCCCC2)cc1 -7%
Cc1nc(CNS(=O)(=O)c2ccc(Oc3ccccc3)cc2)cs1 -6.5%
S=C(NCc1cccs1)Nc1ccc(Cl)cc1 -12.5%
N#CC1=C(SCc2ccccc2)NC(=O)C(C#N)C12CCCC2 (configuration not stated) -12.5%
C=CCSc1nsc(NC(=O)Nc2cccc(C(C)=O)c2)n1 -15.5%
O=C(Nc1nc(-c2ccc3c(c2)OCO3)cs1)c1ccncc1 -13.5%
CCC(=O)Nc1ccc2nc(C)n(Cc3ccccc3Cl)c(=O)c2c1 -2%
O=C(N/N=C/c1cc(Cl)cc([N+](=O)[O-])c1O)C(O)(c1ccccc1)c1ccccc1 -7%
O=S1(=O)CCN(Cc2ccccc2Cl)CC1 -3.5%
O=C(NC(=S)Nc1ccccc1C(=O)O)c1ccc(-c2ccc(Br)cc2)o1 -15%
O=C(COC(=O)CCc1c[nH]c(=O)[nH]1)Nc1ccccc1Cl -14%
c1ccc(-c2nnc(SCc3nc4ccccc4[nH]3)o2)cc1 -14%
O=C1c2ccccc2C(Nc2ccc3c(c2)OCCO3)N1Cc1ccco1 (configuration not stated) -13%
Cc1ccc(NC(=O)CN(C)CC(=O)Nc2cccc(F)c2)cc1[N+](=O)[O-] -20.5%
COC(=O)c1ccc(COC(=O)c2c(C)nn(Cc3ccccc3Cl)c2Cl)o1 -2%
CCn1nccc1C(=O)Nc1ccc(S(=O)(=O)NC23CC4CC(CC(C4)C2)C3)cc1 -8.5%
COc1ccc2[nH]cc(/C=C(/C#N)S(=O)(=O)c3ccccc3)c2c1 -11.5%
CC1=NN(c2cccc(Cl)c2)C(=O)C12CC(C)=C(C)CS2 (configuration not stated) -13.5%
O=C(CSCc1ccc(Cl)cc1)N1CCN(Cc2ccc3c(c2)OCO3)CC1 2.5%
COc1ccc(CCC(=O)c2ccc(OC)cc2)cc1 -4%
Fc1ccc2[nH]c3c(N4CCSCC4)ncnc3c2c1 -36.5%
O=C(CNCCC1=CCCCC1)Nc1ccccc1N1CCCCCC1 -9%
CN(C)c1cc[n+](Cc2ccccc2)cc1 -5%
Cc1ccc(-n2[nH]c(C)c(/C=N/N3C(=O)c4cccc5cccc(c45)C3=O)c2=O)cc1 -16%
Cc1nc(SCC(=O)N2CCc3ccccc3C2)c2c(C)c(C)sc2n1 -16%
O=C(NCCc1ccc2c(c1)OCCO2)c1cc2ccccc2o1 -21%
Cc1ccc(F)cc1NC(=O)Cc1nn(C)c(=O)c2ccccc12 -14%
Cc1ccc(N)cc1-n1c(C)ccc1C -8%
CCOC(=O)C(Sc1ncc(C#N)c(N)n1)C(C)C (configuration not stated) -18%
Fc1ccc(CSc2nnc(-c3cc4c(s3)-c3ccccc3CC4)o2)cc1 -3%
N#Cc1nc(COc2ccc(-c3ccccc3)cc2)oc1NCc1cccnc1 -19%
Cc1nc2c(C(=O)NCc3ccc4c(c3)OCO4)c[nH]n2c(=O)c1Cc1ccccc1F -1.5%
COc1cc(CC(=O)Nc2nc(-c3ccc(F)c(F)c3)cs2)cc(OC)c1OC -7%
CN(Cc1cccnc1)C(=O)c1cc(COc2ccc3ncccc3c2)on1 -24%
Cc1ccc(-c2noc(CSc3nnnn3-c3ccccc3)n2)cc1 -1.5%
S=C(NCc1ccc(Cl)cc1)NC12CC3CC(CC(C3)C1)C2 -20.5%
Cc1[nH]n(-c2cccc(Cl)c2)c(=O)c1-c1ccc(Cl)cc1 -15%
COC(=O)c1ccc(NC(=O)c2ccccc2NS(=O)(=O)c2ccccc2)cc1 -22.5%
Cc1noc(C)c1COC(=O)c1cc2ccccc2cc1O -10.5%
CCOC(=O)N1CC=C2C(C#N)=C(N)C(C#N)(C#N)[C@H](c3cccs3)[C@H]2C1 -6.5%
CCOC(=O)c1cccc(NC(=O)CCn2nnc3ccccc32)c1 -15%
COc1cccc(CNS(=O)(=O)c2ccc3c(c2)CC(C)N3C(=O)C2CCC2)c1 (configuration not stated) -19.5%
O=C(Nc1cccc(S(=O)(=O)Nc2ccc(Cl)cc2)c1)c1ccc2c(c1)OCCO2 -24.5%
Cc1nc2ccccc2cc1OCc1ccc(F)cc1 -17%
CCCC(=O)Nc1ccccc1N1CCN(C(=O)c2ccccc2)CC1 -12.5%
CC1CCN(C(=O)c2ccc(CSc3ccc(Cl)cc3)cc2)CC1 -22.5%
CC(=O)c1c(C)[nH]c(C(=O)COC(=O)c2cccc(S(=O)(=O)N(C)c3ccccc3)c2)c1C -31%
CN1c2ccc(C=O)c3c(C=O)ccc(c23)N(C)C1(C)C -24.5%
COc1ccc(C(=O)NC2CCCc3c2cnn3-c2cccc(C)c2C)c(OC)n1 (configuration not stated) -21.5%
COc1ccc(CNc2nnnn2C)cc1 -10.5%
CCOC(=O)C1=C(CN2CCc3ccccc32)NC(=O)NC1c1cccc([N+](=O)[O-])c1 (configuration not stated) -12%
CSc1nnc2c(n1)OC(c1ccsc1)N(C(C)=O)c1ccccc1-2 (configuration not stated) -3.5%
Cc1nc(C)c(-c2csc(NCCc3ccccc3)n2)s1 -9%
CSc1nsc(NC(=O)Nc2ccccc2)n1 -7.5%
N#Cc1nc(N)nc(N(c2ccccc2)c2ccccc2)n1 -2%
CCCc1cc(=S)n2c([nH]c3ccccc32)c1C#N -9.5%
C=CCn1c(SCC(=O)Nc2nc3ccccc3s2)nnc1-c1ccccc1O -17.5%
CCCCNC(=O)CSc1nc2n[nH]c(C)c2c(=N)n1-c1cccc(Cl)c1C -4.5%
COc1ccc(OCC(=O)NCCc2ccc(S(N)(=O)=O)cc2)cc1 -14%
O=c1cc(C(F)(F)F)[nH]c(=O)n1C1CCCCC1 0%
Cc1ccc(-n2ncc3c(N4CCN(c5ccc(F)cc5)CC4)ncnc32)c(C)c1 -13%
Cc1cccc(N=Nc2c(O)[nH]c3ccc(F)cc23)c1 2.5%
Cc1ccc(C)c(N2CCN(C(=O)CCCCn3c(=O)[nH]c4ccccc4c3=O)CC2)c1 -2%
CC(C)CNC(=S)NNC(=O)c1nn(C)cc1Cl -14%
CCOC(=O)N1CCN(C(=O)c2ccc3c(c2)N(Cc2ccc(C)cc2)CCS3)CC1 -13%
Cc1ccc(C)c(N2CCN(S(=O)(=O)c3ccc4c(c3)oc(=O)n4C)CC2)c1 -27.5%
COc1ccc(-n2c(C)cc(C(=O)CSc3nnc(-c4cccs4)o3)c2C)cc1 -7%
Cn1c(CN2CCOCC2)nc2cc(NC(=O)c3ccc(Cl)cc3)ccc21 -9%
Cc1ccc2c(c1)N(S(=O)(=O)c1cc(-c3cc(C)no3)ccc1C)CCO2 -4%
Cc1ccc(N2C(=O)S/C(=C/c3cn(C)c4ccccc34)C2=O)cc1 -10%
CCCCn1ccnc1C(=O)c1cccc(S(=O)(=O)N2c3ccccc3CC2C)c1 (configuration not stated) -3%
CCN(CC)S(=O)(=O)c1ccc(N(C)Cc2ccc(C(F)(F)F)cc2)nc1 -9%
O=C(COc1ccccc1)NCc1ccc2c(c1)OCO2 -4.5%
Cc1ccc(C(=O)O)cc1-c1ccc(/C=C2\SC(=O)N(CC(=O)Nc3ccc4c(c3)OCO4)C2=O)o1 -5.5%
COc1ccc(CN(C)C(=O)CC(c2ccccc2)c2ccccc2)cc1 -8.5%
CC(=O)c1cc(CN2CCC(C(=O)Nc3cccc(-c4cscn4)c3)CC2)cs1 -16.5%
O=C1NC(=O)C2C1C(c1ccc([N+](=O)[O-])cc1)=NN2Cc1ccccc1 (configuration not stated) -32%
